Experiments:
Rattus norvegicus [1] = test: In vivo blocking of apomorphine induced stereotypies following 1 mg/kg i.p. in rats after 60 min.; type: functional; details: ip, 1 h, route intraperitoneal
Procedure, shortened: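 Male Sprague-Dawley rats (250-300 g) received test compound ip in saline or water 60 min before sc apomorphine 1 mg/kg given into the neck. Stereotypy strength was scored at 5, 20, 40 and 60 min. It was derived by Theil's method with Sen's correction for ties, with a 90% confidence interval.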

Rattus norvegicus [2] = test: The dosage at which 50% of the animals were cataleptic was measured after (ip) administration in male Sprague-Dawley rats; type: functional
Procedure, shortened: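 Eight rats per dose level were tested. Both forelimbs were placed on a 7-cm-high horizontal bar, and failure to step off within 60 s counted as cataleptic. Testing was done 1, 2, 4, 8 and 24 h post-dose. ED50 with 95% confidence interval came from probit analysis of each compound's peak cataleptic effect.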

Rattus norvegicus [3] = test: In vivo blocking of apomorphine induced hyperactivity following 1 mg/kg i.p. in rats after 60 min.; type: functional; details: ip, 1 h, route intraperitoneal
Procedure, shortened: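 Male Sprague-Dawley rats (250-300 g) were dosed ip with test compound in saline or water 60 min before apomorphine 1 mg/kg sc into the neck. Behavior was scored at 5, 20, 40 and 60 min. It was calculated by Theil's method with Sen's tie correction, with a 90% confidence interval.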

[4] = The acute toxicity was assessed after (ip) administration in male Sprague-Dawley rats; type: organism-based; details: rat, in vivo

In the case of `CCOc1ccc(Cl)c(OCC)c1C(=O)NCC1CCCN1CC` (stereo not drawn), the ED50 (Rattus norvegicus [1]) is reported as 7.2 µmol/kg, the ED50 (Rattus norvegicus [2]) is reported as 31 µmol/kg and the ED50 (Rattus norvegicus [3]) is reported as 2.8 µmol/kg.

In the case of `CCN1CCCC1CNC(=O)c1cc(S(N)(=O)=O)ccc1OC` (stereo not drawn) [SULPIRIDE], the ED50 (Rattus norvegicus [1]) is reported as 212 µmol/kg, the ED50 (Rattus norvegicus [2]) is reported as 161 µmol/kg and the ED50 (Rattus norvegicus [3]) is reported as 65.6 µmol/kg.

In the case of `CCOc1cccc(OCC)c1C(=O)NCC1CCCN1CC` (stereo not drawn), the ED50 (Rattus norvegicus [1]) is reported as over 40 µmol/kg and the ED50 (Rattus norvegicus [3]) is reported as 23.4 µmol/kg.

`CCOc1ccc(Br)c(OCC)c1C(=O)NC[C@@H]1CCCN1CC.Cl` showed an ED50 (Rattus norvegicus [1]) of 1.9 µmol/kg, an LD50 [4] of 206 µmol/kg and an ED50 (Rattus norvegicus [2]) of 8.9 µmol/kg. For the same molecule, the ED50 (Rattus norvegicus [3]) was 0.47 µmol/kg.

Molecule `CCOc1ccc(Br)c(OCC)c1C(=O)NCC1CCCN1CC` (stereo not drawn) has an ED50 (Rattus norvegicus [1]) of 4.7 µmol/kg, an ED50 (Rattus norvegicus [2]) of 15.7 µmol/kg and an ED50 (Rattus norvegicus [3]) of 1.1 µmol/kg.

Work on `CCN1CCC[C@H]1CNC(=O)c1c(OC)c(Br)cc(Br)c1OC` yielded an ED50 (Rattus norvegicus [1]) of 2.1 µmol/kg, an ED50 (Rattus norvegicus [2]) of 5.3 µmol/kg and an ED50 (Rattus norvegicus [3]) of 0.44 µmol/kg.

Molecule `COc1ccc(Br)c(OC)c1C(=O)NCC1CCCN1` (stereo not drawn) has an ED50 (Rattus norvegicus [1]) of 100 µmol/kg and an ED50 (Rattus norvegicus [3]) of 47 µmol/kg.

Molecule `CCN1CCCC1CNC(=O)c1c(OC)c(Cl)cc(Br)c1OC` (stereo not drawn) has an ED50 (Rattus norvegicus [1]) of 7.3 µmol/kg, an LD50 [4] of 206 µmol/kg and an ED50 (Rattus norvegicus [2]) of 5 µmol/kg. For the same molecule, the ED50 (Rattus norvegicus [3]) was 3.9 µmol/kg.

In the case of `CCN1CCC[C@@H]1CNC(=O)c1c(OC)c(Br)cc(Br)c1OC`, the ED50 (Rattus norvegicus [1]) is reported as over 82 µmol/kg, the LD50 [4] is reported as 159 µmol/kg and the ED50 (Rattus norvegicus [3]) is reported as 13.1 µmol/kg.

For `CCN1CCCC1CNC(=O)c1c(Cl)cccc1Cl` (stereo not drawn), the ED50 (Rattus norvegicus [1]) was over 80 µmol/kg and the ED50 (Rattus norvegicus [3]) was over 80 µmol/kg.

`CCN1CCCC1CNC(=O)c1c(OC)c(Br)cc(Br)c1OC.Cl` (stereo not drawn) showed an ED50 (Rattus norvegicus [1]) of 4.6 µmol/kg, an LD50 [4] of 177 µmol/kg and an ED50 (Rattus norvegicus [2]) of 8.2 µmol/kg. It also gave an ED50 (Rattus norvegicus [3]) of 1.15 µmol/kg.

Molecule `CCN1CCCC1CNC(=O)c1c(OC)c(Cl)cc(Cl)c1OC` (stereo not drawn) has an ED50 (Rattus norvegicus [1]) of 5.4 µmol/kg, an LD50 [4] of 224 µmol/kg and an ED50 (Rattus norvegicus [2]) of 16.8 µmol/kg. For the same molecule, the ED50 (Rattus norvegicus [3]) was 3.1 µmol/kg.

Work on `CCN1CCC[C@H]1CNC(=O)c1c(OC)ccc(Br)c1OC.Cl` yielded an LD50 [4] of 794 µmol/kg and an ED50 (Rattus norvegicus [2]) of 24.5 µmol/kg.

`CCN1CCCC1CNC(=O)c1c(OC(C)C)cccc1OC(C)C.Cl` (stereo not drawn) gave an ED50 (Rattus norvegicus [1]) of over 80 µmol/kg, an LD50 [4] of about 160 µmol/kg and an ED50 (Rattus norvegicus [3]) of over 80 µmol/kg.

`CCN1CCCC1CNC(=O)c1c(OC)ccc(Cl)c1OC` (stereo not drawn) showed an ED50 (Rattus norvegicus [1]) of 42.7 µmol/kg and an ED50 (Rattus norvegicus [3]) of 30.8 µmol/kg.

`CCN(CC1CCCN1CC)C(=O)c1c(OC)c(Br)cc(Br)c1OC` (stereo not drawn) showed an ED50 (Rattus norvegicus [1]) of over 80 µmol/kg and an ED50 (Rattus norvegicus [3]) of over 80 µmol/kg.

Molecule `CCN1CCC[C@@H]1CNC(=O)c1c(OC)ccc(Br)c1OC` has an ED50 (Rattus norvegicus [1]) of over 196 µmol/kg and an ED50 (Rattus norvegicus [3]) of 120 µmol/kg.

For `CCN1CCC[C@H]1CNC(=O)c1c(OC)ccc(Cl)c1OC.Cl`, the ED50 (Rattus norvegicus [1]) was 11.7 µmol/kg, the LD50 [4] was about 826 µmol/kg and the ED50 (Rattus norvegicus [3]) was 5.6 µmol/kg.

In the case of `O=C(CCCN1CCC(O)(c2ccc(Cl)cc2)CC1)c1ccc(F)cc1` [HALOPERIDOL], the ED50 (Rattus norvegicus [1]) is reported as 0.27 µmol/kg, the ED50 (Rattus norvegicus [2]) is reported as 0.67 µmol/kg and the ED50 (Rattus norvegicus [3]) is reported as 0.29 µmol/kg.

`CCN1CCCC1CNC(=O)c1c(OC)ccc(Br)c1OC.Cl` (stereo not drawn) showed an ED50 (Rattus norvegicus [1]) of 21.3 µmol/kg, an LD50 [4] of 817 µmol/kg and an ED50 (Rattus norvegicus [2]) of 47 µmol/kg. The ED50 (Rattus norvegicus [3]) was 12.8 µmol/kg.

— ChEMBL document CHEMBL1121964, “Potential neuroleptic agents. 2,6-Dialkoxybenzamide derivatives with potent dopamine receptor blocking activities” (J Med Chem, 1982)
